Assay results from ChEMBL document CHEMBL1221164, “Small molecules that delay S phase suppress a zebrafish bmyb mutant” (2005).
Calls of active or inactive are those of the source.

Experiments:
Danio rerio [1] = species on record: Danio rerio; test: Inhibition of B-myb-mediated mitotic deffects in zebrafish bmyb mutant crb embryos at 50 mM
Danio rerio [2] = species on record: Danio rerio; test: Inhibition of B-myb-mediated mitotic deffects in zebrafish bmyb mutant crb embryos at 50 mM
Method in brief: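 crb heterozygote intercross embryos exposed from 4 hpf to 24 hpf at 28.5 °C in E3 with 1% DMSO (aphidicolin […]; hydroxyurea 50 mM). Fixed in 4% paraformaldehyde, whole-mount stained for phospho-histone H3 (Ser10), genotyped by RFLP. pH3-positive cells counted in the tail distal to the yolk extension, or mutant phenotype scored by eye.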

Danio rerio [3] = species on record: Danio rerio; test: Inhibition of B-myb-mediated mitotic deffects in zebrafish bmyb mutant embryo assessed as intra-Sphase and G2/M checkpoint inhibition at 10 ug/ml
Method in brief: (§1)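 crb embryos given 2 mM caffeine or none at 4 hpf. Thirty minutes later […] aphidicolin added, then incubated overnight to 24 hpf at 28.5 °C in E3 with 1% DMSO. Mitotic accumulation read by whole-mount phospho-histone H3 staining, with pH3-positive cells counted in the tail distal to the yolk extension.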

Danio rerio [4] = species on record: Danio rerio; test: Inhibition of B-myb-mediated mitotic deffects in zebrafish bmyb mutant embryo assessed as intra-Sphase and G2/M checkpoint inhibition in presence of 2 mM caffeine at 10 ug/ml
Method in brief: as §1

Danio rerio [5] = species on record: Danio rerio; test: Inhibition of B-myb-mediated mitotic deffects in zebrafish bmyb mutant crb embryos assessed as suppression of apoptosis at 8 mM at 24 hrs post fertilization by TUNEL assay
Method in brief: (§2)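 Embryos treated overnight (from 4 hpf) with […] drug, washed at 24 hpf. Apoptosis read by TUNEL staining at 24 hpf, and by brain opacity morphology at 30 hpf.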

Danio rerio [6] = species on record: Danio rerio; test: Inhibition of B-myb-mediated mitotic deffects in zebrafish bmyb mutant crb embryos at […]; conditions: TDE = time-dependent effect
Method in brief: (§3)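 crb heterozygote incrosses; embryos in E3 with 1% DMSO at 28.5 °C, compound added at 4 hpf and kept until 24 hpf ([…] except in dose-response). Fixed in 4% paraformaldehyde and whole-mount stained for serine-10-phosphorylated histone H3. All pH3-positive cells in the tail distal to the yolk extension counted, at least five embryos per condition. Embryos genotyped by RFLP. ED50 from dose-response.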

[7] = Induction of S to M phase cell cycle progression in zebrafish bmyb mutant embryo cells assessed as Brdu incorporation; type: functional, Danio rerio
B-myb (Danio rerio) [8] = target: T1, B-myb (Danio rerio) (UniProt Q4KMF7); test: Inhibition of B-myb mediated mitotic deffects in wild-type zebrafish assessed as suppression of polyploidy at […] at 24 hrs post fertilization […]
T1 sequence (whole entry): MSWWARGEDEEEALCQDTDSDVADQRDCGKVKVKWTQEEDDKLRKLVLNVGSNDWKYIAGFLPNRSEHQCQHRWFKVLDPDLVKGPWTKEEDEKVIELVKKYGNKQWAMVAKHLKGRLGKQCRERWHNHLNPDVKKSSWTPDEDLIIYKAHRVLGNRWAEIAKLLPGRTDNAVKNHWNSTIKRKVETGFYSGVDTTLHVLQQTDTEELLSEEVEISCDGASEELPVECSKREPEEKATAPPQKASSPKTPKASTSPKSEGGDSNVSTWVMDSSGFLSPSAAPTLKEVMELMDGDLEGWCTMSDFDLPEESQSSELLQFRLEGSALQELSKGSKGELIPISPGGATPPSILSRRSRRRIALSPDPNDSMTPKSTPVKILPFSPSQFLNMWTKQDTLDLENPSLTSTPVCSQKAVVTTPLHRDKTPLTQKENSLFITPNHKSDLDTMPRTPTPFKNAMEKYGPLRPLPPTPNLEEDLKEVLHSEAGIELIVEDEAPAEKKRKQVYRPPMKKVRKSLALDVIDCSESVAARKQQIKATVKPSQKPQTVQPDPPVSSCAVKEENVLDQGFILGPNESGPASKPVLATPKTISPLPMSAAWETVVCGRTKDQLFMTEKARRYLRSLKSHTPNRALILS
Method in brief: (§4)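 Control and treated embryos, […] overnight, disaggregated and DNA content (2n/4n/8n) measured by flow cytometry. Individual-embryo FACS used a cell-suspension aliquot for genotyping.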

Danio rerio [9] = species on record: Danio rerio; test: Inhibition of B-myb-mediated mitotic deffects in zebrafish bmyb mutant crb embryos assessed as number of centrosomes in pH3 -positive cells at […] at 24 hrs post fertilization by pH3 and gamma tubulin staining; type: cell-based
Method in brief: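 Centrosomes detected with a monoclonal anti-γ-tubulin antibody (1:1,000) in embryos treated overnight with […] drug.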

Danio rerio [10] = species on record: Danio rerio; test: Inhibition of B-myb-mediated mitotic deffects in zebrafish bmyb mutant crb embryos
Method in brief: as §3

B-myb (Danio rerio) [11] = target: T1, B-myb (Danio rerio); test: Inhibition of B-myb-mediated mitotic deffects in wild-type zebrafish assessed as suppression of apoptosis at […] at 24 hrs post fertilization by TUNEL assay
Method in brief: as §2

Danio rerio [12] = species on record: Danio rerio; test: Inhibition of B-myb-mediated mitotic deffects in zebrafish bmyb mutant crb embryos assessed as reduction in abnormalities in mitotic spindle by pH3 and alpha tubulin staining; conditions: concentration not given here
Method in brief: (§5)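 Embryos treated overnight with […] drug, then double-stained for α-tubulin and pH3. Spindles counted in the body distal to the yolk ball. DAPI-stained cells with condensed chromatin counted manually in one field at the tail tip.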

B-myb (Danio rerio) [13] = target: T1, B-myb (Danio rerio); test: Inhibition of B-myb-mediated mitotic deffects in wild-type zebrafish embryo assessed as accumulation of cells in early S phase at […] at 24 hrs post fertilization for 6 hrs by flow cytometry
Method in brief: (§6)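 Wild-type embryos exposed 24–30 hpf (6 h at 28.5 °C) to […] drug. Embryos disaggregated, immunostained for pH3 and DNA content measured by flow cytometry (G1/S/G2M fractions). For S-phase confirmation, embryos labelled with BrdU and incorporation read by whole-mount immunostaining and FACS.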

B-myb (Danio rerio) [14] = target: T1, B-myb (Danio rerio); test: Inhibition of B-myb-mediated mitotic deffects in wild-type Zebrafish assessed as suppression of cells without spindles at […] at 24 hrs post fertilization by pH3 and alpha tubulin staining
Method in brief: as §5

Danio rerio [15] = species on record: Danio rerio; test: Inhibition of B-myb-mediated mitotic deffects in zebrafish bmyb mutant embryo assessed as increase in mitotic cells with condensed chromatin at 10 uM by pH3 and alpha tubulin staining; type: cell-based
B-myb (Danio rerio) [16] = target: T1, B-myb (Danio rerio); test: Inhibition of B-myb-mediated mitotic deffects in wild-type zebrafish assessed as number of centrosomes in pH3 -positive cells at […] at 24 hrs post fertilization by pH3 and […] staining; type: cell-based
Danio rerio [17] = species on record: Danio rerio; test: Inhibition of B-myb-mediated mitotic deffects in zebrafish bmyb mutant crb embryos assessed as prometaphase arrest at 10 uM by pH3 and alpha tubulin staining
B-myb (Danio rerio) [18] = target: T1, B-myb (Danio rerio); test: Inhibition of B-myb-mediated mitotic deffects in wild-type zebrafish assessed as increase in cyclin B1 mRNA expression
Method in brief: (§7)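 Wild-type and crb embryos treated with […] drug, then whole-mount in situ hybridization for cyclin B1.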

Danio rerio [19] = species on record: Danio rerio; test: Inhibition of B-myb-mediated mitotic deffects in zebrafish bmyb mutant crb embryos assessed as suppression of cells without spindles at 8 mM at 24 hrs post fertilization by pH3 and alpha tubulin staining
Method in brief: as §5

Danio rerio [20] = species on record: Danio rerio; test: Inhibition of B-myb-mediated mitotic deffects in zebrafish bmyb mutant crb embryos assessed as suppression of polyploidy at 8 mM at 24 hrs post fertilization by TUNEL assay
Method in brief: as §4

Danio rerio [21] = species on record: Danio rerio; test: Inhibition of B-myb-mediated mitotic deffects in zebrafish bmyb mutant crb embryos assessed as increase in cyclin B1 mRNA expression
Method in brief: as §7

B-myb (Danio rerio) [22] = target: T1, B-myb (Danio rerio); test: Inhibition of B-myb-mediated mitotic deffects in wild-type zebrafish embryo assessed as accumulation of cells in early S phase at […] at 24 hrs post fertilization for 6 hrs by flow cytometry in presence of 10 mM BrdU
Method in brief: as §6

NC(=O)NO
active: inhibition (Danio rerio [1]) | inhibition (Danio rerio [2])

C[C@@]1(CO)[C@H](O)CC[C@@]2(C)[C@H]1CC[C@H]1C[C@@H]3C[C@@]12CC[C@]3(O)CO
active: inhibition (Danio rerio [1]) | inhibition (Danio rerio [3]) | inhibition (Danio rerio [2]) | inhibition (Danio rerio [4])

O=C(Nc1ncccc1O)C12CC3CC(CC(C3)C1)C2 [PERSYNTHAMIDE]
active: inhibition (Danio rerio [5]) | inhibition (Danio rerio [6]) tde | inhibition (B-myb (Danio rerio) [8]) | inhibition (Danio rerio [9]) | inhibition (B-myb (Danio rerio) [11]) | inhibition (B-myb (Danio rerio) [13]) | inhibition (B-myb (Danio rerio) [14]) | inhibition (B-myb (Danio rerio) [16]) | inhibition (Danio rerio [17]) | inhibition (B-myb (Danio rerio) [18]) | inhibition (Danio rerio [19]) | inhibition (Danio rerio [20]) | inhibition (Danio rerio [21]) | inhibition (B-myb (Danio rerio) [22])
5 µM: ED50 (Danio rerio [10])
4: fold change (FC) (Danio rerio [15])
60%: Activity [7]
55%: inhibition (Danio rerio [12])
